# Assay results pooled from the literature.
# Protocols differ between the studies behind these lines.
# Read-out: enzyme activity
# RET: Proto-oncogene tyrosine-protein kinase receptor Ret (RET, Homo sapiens, UniProt P07949)
Compound,target,assay,setting,remaining activity
CCOc1ccccc1NC(=O)Nc1cc(OC)c2nc(NC(=O)c3ccccc3)sc2c1,RET,"inhibitor, radiometric",0.1 µM,118%
CC(C)(C)c1nc(-c2cccc(NS(=O)(=O)c3c(F)cccc3F)c2F)c(-c2ccnc(N)n2)s1,RET,"inhibitor, radiometric",1 µM,81%
Cc1cnc(NC2CCOCC2)nc1-n1cnc(C(=O)NC(CN)c2cc(F)cc(Cl)c2)c1 (stereo not drawn),"Proto-oncogene tyrosine-protein kinase receptor Ret (RET, Homo sapiens, UniProt P07949, V804L)","inhibitor, radiometric",1 µM,93%
O=C(Nc1cnn(-c2csc(C(=O)NC3COC3)c2)c1)Nc1c(F)cccc1Cl,RET,inhibitor,5 µM,98.1%
Cc1[nH]c(/C=C2\C(=O)Nc3ccc(F)cc32)c(C)c1C(=O)N[C@H]1CCN(C(=O)N(C)C)C1,RET,inhibitor,0.1 µM,62%
COc1cc(NC(=O)Nc2cccc(Br)c2)cc2sc(NC(=O)c3ccccc3)nc12,RET,"inhibitor, radiometric",0.1 µM,153%
Cc1ccc(C(=O)Nc2ccc(CN3CCN(C)CC3)c(C(F)(F)F)c2)cc1C#Cc1cnc2cccnn12,"Proto-oncogene tyrosine-protein kinase receptor Ret (RET, Homo sapiens, UniProt P07949, M918T)",,23.5 nM,1.4%
CCN(CC)CCNC(=O)c1c(C)[nH]c(/C=C2\C(=O)Nc3ccc(F)cc32)c1C,RET,inhibitor,1 µM,0%
COCC(=O)Nc1cc(C(=O)NCCc2cnn(C)c2)cc2ncn(CCc3ccccc3)c12,RET,"inhibitor, radiometric",0.1 µM,118%
CCCOc1ccc(OC)c(F)c1C(=O)c1ccc(C(=O)N[C@@H]2CNC[C@H]2NC(=O)c2ccc3[nH]ncc3c2)cc1,RET,inhibitor,50 nM,100%
COc1cccc(NC(=O)Nc2c(-c3ccc(Cl)cc3)nn(-c3ccc(F)cc3)c2N)c1,RET,"inhibitor, radiometric",0.1 µM,110%
O=C(Nc1cnn(-c2csc(C(=O)NC3COC3)c2)c1)Nc1ccccc1Cl,RET,inhibitor,5 µM,97.8%
